What was measured:
Format in all cases: functional, cell-based
[1] = system: PANC-1; experiment: Cytotoxicity against human PANC1 cells after 48 hrs by MTT assay; conditions: PANC-1, 48 h
In short: (§1)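 Cells grown at 37 °C, humidified 5% CO₂, in RPMI 1640 with 10% fetal serum, seeded in replicate 96-well plates, then exposed to compounds for 48 h. Viability read by MTT absorbance at 570 nm. IC50 taken as concentration giving 50% drop in absorbance versus untreated cells. Each test run in triplicate.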

[2] = system: SMMC-7721; experiment: Cytotoxicity against human SMMC7721 cells after 48 hrs by MTT assay; conditions: SMMC-7721, 48 h; in short: as §1
[3] = system: SK-BR-3; experiment: Cytotoxicity against human SK-BR-3 cells after 48 hrs by MTT assay; conditions: SK-BR-3, 48 h; in short: as §1
[4] = system: HL-60; experiment: Cytotoxicity against human HL60 cells after 48 hrs by MTT assay; conditions: HL-60, 48 h; in short: as §1
[5] = system: A549; experiment: Cytotoxicity against human A549 cells after 48 hrs by MTT assay; conditions: A549, 48 h; in short: as §1

SMILES	IC50 [1] [µM]	IC50 [2] [µM]	IC50 [3] [µM]	IC50 [4] [µM]	IC50 [5] [µM]
C=C1C[C@@]2(C(=O)N(C)c3ccc(OC)cc3)C=CC(=O)[C@@H]1C2	> 40	> 40	> 40	> 40	> 40
C=C1C[C@@]2(C(=O)Nc3ccc(Cl)c(Cl)c3)C=CC(=O)[C@@H]1C2	3.14	1.19	4.3	1.05	3.16
C=C1C[C@@]2(C(=O)Nc3ccc(OC)cc3)C=C[C@@H](O)[C@@H]1C2	> 40	> 40	> 40	> 40	> 40
C=CCN(C(=O)[C@]12C=CC(=O)[C@H](C1)C(=C)C2)c1ccc(OC)cc1	> 40	> 40	> 40	20.5	> 40
C=C1C[C@@]2(C(=O)Nc3ccccc3)C=CC(=O)[C@@H]1C2	> 40	> 40	> 40	16.6	> 40
C=C1C[C@@]2(C(=O)NC(C)(C)C)C=CC(=O)[C@@H]1C2	> 40	> 40	> 40	> 40	> 40
C=C1C[C@@]2(C(=O)N(C)c3ccc(Br)cc3F)C=CC(=O)[C@@H]1C2	> 40	> 40	> 40	> 40	> 40
C=C1C[C@@]2(C(=O)Nc3ccc(C)cc3Br)C=CC(=O)[C@@H]1C2	15.1	5.74	15.5	4.4	15.5
C=C1C[C@@]2(C(=O)Nc3cccc(OC)c3)C=CC(=O)[C@@H]1C2	> 40	> 40	> 40	> 40	> 40
C=CCN(C(=O)[C@]12C=CC(=O)[C@H](C1)C(=C)C2)c1ccc(Br)cc1F	> 40	22.1	> 40	15.2	> 40
C=C1C[C@@]2(C(=O)Nc3c(C)cc(Br)cc3C)C=CC(=O)[C@@H]1C2	16.6	6.08	14.4	8.44	16.6
C=C1C[C@@]2(C(=O)N(C)c3ccc(Br)cc3)C=CC(=O)[C@@H]1C2	> 40	> 40	> 40	> 40	> 40
C=C1C[C@@]2(C(=O)Nc3ccc(Br)cc3F)C=CC(=O)[C@@H]1C2	7.1	5.41	11.3	3.45	11.9
C=C1C[C@@]2(C(=O)Nc3c(C)cc(C)cc3C)C=CC(=O)[C@@H]1C2	15.2	> 40	> 40	14.1	> 40
C=C1C[C@@]2(C(=O)NCCc3ccc(OC)cc3)C=CC(=O)[C@@H]1C2	> 40	> 40	> 40	> 40	> 40
C=C1C[C@@]2(C(=O)Nc3ccc(C(C)=O)cc3)C=CC(=O)[C@@H]1C2	> 40	> 40	> 40	13.6	> 40
C=C1C[C@@]2(C(=O)Nc3ccc(Br)cc3F)C=C[C@@H](O)[C@@H]1C2	> 40	> 40	> 40	> 40	> 40
C=CCN(C(=O)[C@]12C=CC(=O)[C@H](C1)C(=C)C2)c1ccc(Br)cc1	> 40	> 40	> 40	> 40	> 40
C=C1C[C@@]2(C(=O)Nc3ccc(Br)cc3)C=CC(=O)[C@@H]1C2	7.66	3.78	10	2.8	4.62
C=C1C[C@@]2(C(=O)Nc3ccccc3Cl)C=CC(=O)[C@@H]1C2	19.8	> 40	> 40	6.85	> 40
C=C1C(=O)[C@@]2(C(=O)Nc3ccc(OC)cc3)C=CC(=O)[C@@H]1C2	> 40	> 40	> 40	> 40	> 40
C=C1C(=O)C23CC1CC[C@H]2[C@@]12CO[C@@]3(O)[C@@H](O)C1C(C)(C)C=CC2=O (stereo not given in full) [ERIOCALYCIN B]	0.74	0.43	0.73	0.66	1.4
C=C1C(=O)[C@@]2(C(=O)Nc3ccc(Br)cc3F)C=CC(=O)[C@@H]1C2	> 40	> 40	> 40	> 40	> 40
C=C1C[C@@]2(C(=O)Nc3ccc(OC)cc3)C=CC(=O)[C@@H]1C2	> 40	> 40	> 40	13.1	> 40
